# Results gathered from unrelated publications.
# Each line is one published result; the experiments were not run side by side.
# Slc6a4: Sodium-dependent serotonin transporter (Slc6a4, Rattus norvegicus, UniProt P31652)
# HTR1D: 5-hydroxytryptamine receptor 1D (HTR1D, Homo sapiens, UniProt P28221)
# CYP2A6: Cytochrome P450 2A6 (CYP2A6, Homo sapiens, UniProt P11509)
# BRD4 BD1: Bromodomain-containing protein 4, BD1 (BRD4, Homo sapiens, UniProt O60885)
SMILES,target,assay,setting,quantity,value
CN(C)c1ccc(C(CNC(=O)c2ccc(Br)cc2)N(C)C)cc1 (centres unmarked),Slc6a4,"ligand displacement, radioligand",,Ki,0.305 µM
CCCCN1CCC(COC(=O)c2ccc(N)c(OCF)c2)CC1,HTR1D,"cell-free assay, radioligand",,Ki,> 10 µM
C#Cc1ccccc1-c1cc(=O)c2ccccc2o1,CYP2A6,"enzyme activity, inhibitor","6 min, pH 7.6",Ki,> 25 µM
Cc1occc(=S)c1O,"Carbonic anhydrase 15 (Mus musculus, UniProt Q99N23)","enzyme activity, inhibitor, stopped-flow",,Ki,3.1 µM
O[C@H]1[C@H](n2cnc3c(NC(C4CCCCC4)C4CCCCC4)nc(Cl)nc32)[C@H]2C[C@@]2(CF)[C@H]1O,HTR1D,"cell-free assay, radioligand",,Ki,1.99 µM
C#Cc1ccc2cc(-c3ccccc3)c(=O)oc2c1,CYP2A6,"enzyme activity, inhibitor","6 min, pH 7.6",Ki,> 25 µM
CC1=CC(=O)CC(C)(C)[C@@]1(O)/C=C/C(C)=C\C(=O)O,"PYL1 (Arabidopsis thaliana, UniProt Q8VZS8)","binding, MST",,Kd,63.7 µM
C#Cc1ccc(-c2cc(=O)c3ccccc3o2)cc1,CYP2A6,"enzyme activity, inhibitor","6 min, pH 7.6",Ki,> 25 µM
O=C(NCC1CC1)c1cc(N2CC[C@H](O)C2)nc(N2CCC[C@@H](c3ccccc3)C2)n1,"N-acyl-phosphatidylethanolamine-hydrolyzing phospholipase D (Napepld, Mus musculus, UniProt Q8BH82)","enzyme activity, inhibitor, fluorescence",,Ki,0.18 µM
Cn1nnc2ccc(NC(=O)c3cccc(C(=O)O)c3)cc21,BRD4 BD1,"binding, competition with immobilised ligand",,Kd,6.9 µM
COc1cc(C2Oc3c(OC)cccc3C3CC(c4cc(C)ccc4O)=NN32)ccc1O (centres unmarked),"Prostaglandin E synthase 3 (Homo sapiens, UniProt Q15185)","binding, MST",,Kd,1.18 µM
O=c1cc(-c2ccccc2)oc2c1ccc1ccccc12,CYP2A6,"enzyme activity, inhibitor","6 min, pH 7.6",Ki,> 25 µM
Oc1ccc(-c2nc(-c3ccncc3)c(-c3ccc(F)cc3)[nH]2)cc1,BRD4 BD1,"binding, ITC",,Kd,3.42 µM
Cc1cc2nc3c(=O)[nH]c(=O)nc-3n(C[C@H](O)[C@H](O)[C@H](O)COP(=O)(O)OP(=O)(O)OC[C@H]3O[C@@H](n4cnc5c(N)ncnc54)[C@H](O)[C@@H]3O)c2cc1C,"Far upstream element-binding protein 2 (KHSRP, Homo sapiens, UniProt Q92945)",binding,lysate,Kd,0.026 µM
c1ccc(-n2nnnc2N2CCNCC2)cc1,Slc6a4,"ligand displacement, radioligand",,Ki,> 20 µM
O=C1c2ccccc2CCN1CCCCN1CCN(c2cccc(Cl)c2Cl)CC1,HTR1D,"ligand displacement, radioligand",,Ki,> 10 µM
Cc1c(C(=O)NN2CCOCC2)nn(-c2ccc(Cl)cc2Cl)c1-c1ccc(I)cc1,"Mu-type opioid receptor (OPRM1, Homo sapiens, UniProt P35372)","ligand displacement, radioligand",cell membranes,Ki,2.14 µM
